Assays:
[1] = melting temperature; fluorescence melt of hairpins on a sequencing array, two-state fit, raised by 9.35 °C to match UV melts; conditions: sodium 0.088 M
Outline: (§1)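 Library hairpins on a sequenced MiSeq flow cell carried annealed Cy3 and quencher oligos, and their Cy3 fluorescence was imaged in 50 mM Na-HEPES pH 8.0 with 25 mM NaCl, in 2.5 °C steps up to 60 °C. Signals were normalised to Cy3 before quenching and to control constructs. Melting temperature and folding enthalpy were obtained from bootstrapped two-state fits, combined by inverse-variance weighting across four replicates, and the fitted temperatures were then raised by 9.35 °C to match UV melts.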

[2] = folding enthalpy; higher = less favourable; fluorescence melt of hairpins on a sequencing array, two-state fit; conditions: sodium 0.088 M
Outline: as §1

Sequence | Tm [1] [°C] | folding enthalpy [2] [kcal/mol]
GCTGGCGGAAACGTCGGC ((.(.((....)).).)) | 53.1 | -38.7
GCTGGGCGAAAGCAAAGC (((..((....))..))) | 54.1 | -20.9
GCTGGGCGAAAGCCAGC (((.(((....)))))) | 68.5 | -22.4
GCTGGGCGAAAGCCTCGC ((..(((....)))..)) | 44.6 | -14.9
GCTGGGCGAAAGCGCTGC ((.(.((....)).).)) | 60 | -31.7
GCTGGGCGAAAGCGGAGC (((..((....))..))) | 44.1 | -17.2
GCTGGGCGAAAGCTCTGC ((.(.((....)).).)) | 53.1 | -22.3
GCTGGGGGAAACCCCAAC (.(((((....))))).) | 38.5 | -13.2
GCTGGGGGAAACCCCGGC ((.((((....)))).)) | 65.5 | -33.8
GCTGGGGGAAACCCTAGC (((.(((....))).))) | 53.2 | -36.2
GCTGGGGGAAACTCCGGC ((.((.(....).)).)) | 47.1 | -31.1
GCTGGTGGAAACACCAAC (.(((((....))))).) | 41.3 | -14.4
GCTGGTGGAAACACTAGC (((.(((....))).))) | 51.3 | -40.8
GCTGGTGGAAACATCGGC ((.(.((....)).).)) | 43 | -30.4
GCTGTACGAAAGTAAAGC (((.(((....))).))) | 49.6 | -30.2
GCTGTACGAAAGTATAGC (((.(((....))).))) | 54 | -39.6
GCTGTCCGAAAGGAGAGC (((.(((....))).))) | 57 | -34
GCTGTCCGAAAGGATAGC (((.(((....))).))) | 59.3 | -39.6
GCTGTCGAAAGACACAGC ((((((....)))..))) | 48.3 | -14.7
GCTGTCGAAAGACAGAGC ((((((....)))..))) | 54.8 | -13.6
GCTGTCGAAAGACTGAGC ((((((....)))..))) | 43 | -18.5
GCTGTCGGAAACGACAAC (.(((((....))))).) | 40.9 | -12.9
GCTGTCGGAAACGATAGC (((.(((....))).))) | 53.4 | -57.3

Sequence | Tm [1] [°C] | folding enthalpy [2] [kcal/mol]
GCTGTCGGAAACGGTAGC (((..((....))..))) | 41.8 | -28.9
GCTGTCTCGAAAGAGAGC (((..(((....)))))) | 38.3 | -15.5
GCTGTGAAAACAGC (((((....))))) | 63.3 | -30.2
GCTGTGACGAAAGTCAGC (((..(((....)))))) | 47 | -15.1
GCTGTGCGAAAGCAACGC ((..(((....)))..)) | 49.9 | -13.7
GCTGTGCGAAAGCAGCGC ((..(((....)))..)) | 57.1 | -21
GCTGTGCGAAAGCAGGGC ((..(((....)))..)) | 50.3 | -21.1
GCTGTGCGAAAGCCCAGC ((((.((....)).)))) | 61.8 | -28.1
GCTGTGCGAAAGCCCCGC ((.(.((....)).).)) | 31.1 | -12.5
GCTGTGCGAAAGCGTAGC (((..((....))..))) | 49.5 | -17.6
GCTGTGCGAAAGCTCAGC ((((.((....)).)))) | 68 | -36.8
GCTGTGCGAAAGCTCTGC ((.(.((....)).).)) | 44.6 | -22.1
GCTGTGCGAAAGCTTAGC (((..((....))..))) | 41.9 | -22.5
GCTGTGGGAAACTACAGC (((((.(....).))))) | 53.1 | -41.4
GCTGTTACGAAAGTAAGC (((..(((....)))))) | 37.8 | -21.1
GCTGTTCGAAAGAAAGC (((.(((....)))))) | 36.7 | -15.6
GCTGTTGGAAACAACAGC (((((((....))))))) | 67.1 | -44.5
GCTGTTGGAAACGATAGC (((.(.(....).).))) | 32 | -20.9
GCTGTTTCGAAAGAAAGC (((..(((....)))))) | 27.6 | -15.7
GCTTAAGGAAACTTAAGC (((((((....))))))) | 53.2 | -39.6
GCTTAATCGAAAGATAGC (((..(((....)))))) | 30.8 | -16.4
GCTTACCGAAAGGTTAGC (((.(((....))).))) | 52.8 | -35
GCTTACGAAAGTAACAGC ((((((....)))..))) | 37 | -16.2

Sequence | Tm [1] [°C] | folding enthalpy [2] [kcal/mol]
GCTTACGAAAGTAAGAGC ((((((....)))..))) | 45.4 | -18.5
GCTTACGAAAGTAATAGC ((((((....)))..))) | 38.6 | -17.8
GCTTACGAAAGTACAGC ((((((....))).))) | 41.4 | -23.4
GCTTACGAAAGTAGTAGC ((((((....)))..))) | 34.8 | -27.9
GCTTAGAAATAAGC (((((....))))) | 40.5 | -18
GCTTAGACGAAAGTCAGC (((..(((....)))))) | 41.6 | -18.2
GCTTAGCCGAAAGGCAGC (((..(((....)))))) | 45.5 | -16.4
GCTTAGCGAAAGCAAAGC ((((.((....)).)))) | 59.8 | -23.6
GCTTAGCGAAAGCAGAGC (((..((....))..))) | 50 | -19
GCTTAGCGAAAGCCAAGC ((((.((....)).)))) | 53.5 | -22.1
GCTTAGCGAAAGCTATGC ((.((((....)))).)) | 59.5 | -26.6
GCTTAGCGAAAGCTTAGC (((.(((....))).))) | 51.9 | -43.1
GCTTAGGAAACTAAGC ((((((....)))))) | 52.7 | -31.7
GCTTAGGGAAACCCAAGC ((((.((....)).)))) | 44 | -26.7
GCTTAGGGAAACCTAAGC (((((((....))))))) | 59.8 | -34
GCTTATCCGAAAGGAAGC (((..(((....)))))) | 34.3 | -15.5
GCTTATCGAAAGATAGC (((.(((....)))))) | 43.4 | -27.5
GCTTATGGAAACATAGGC ((.((((....)))).)) | 41.6 | -32.8
GCTTCACGAAAGTGCAGC (((.(((....))).))) | 51.6 | -27.7
GCTTCACGAAAGTGTAGC (((.(((....))).))) | 53.8 | -30.2
GCTTCAGCGAAAGCTAGC (((..(((....)))))) | 41.2 | -9.89
GCTTCAGGAAACTAAAGC ((((.((....)).)))) | 28.7 | -26.3
GCTTCCACGAAAGTGAGC (((..(((....)))))) | 33.7 | -12.3

Sequence | Tm [1] [°C] | folding enthalpy [2] [kcal/mol]
GCTTCCGAAAGGAACAGC ((((((....)))..))) | 38.3 | -15.1
GCTTCCGAAAGGACAAGC ((((((....)))..))) | 38.5 | -24.2
GCTTCCGAAAGGACGAGC ((((((....)))..))) | 37.6 | -18.8
GCTTCCGAAAGGAGGAGC ((((((....)))..))) | 39.1 | -21
GCTTCCGAAAGGATTAGC ((((((....)))..))) | 38.3 | -23.2
GCTTCCGGAAACGGAGGC ((.((((....)))).)) | 54.6 | -36.4
GCTTCGACGAAAGTCAGC (((..(((....)))))) | 33.5 | -13.1
GCTTCGCCGAAAGGCAGC (((..(((....)))))) | 40.9 | -10.4
GCTTCGCGAAAGCATAGC (((..((....))..))) | 36.3 | -14.5
GCTTCGCGAAAGCCATGC ((.(.((....)).).)) | 34.6 | -9.05
GCTTCGCGAAAGCCCAGC (((..((....))..))) | 31.2 | -7.98
GCTTCGCGAAAGCGATGC ((.((((....)))).)) | 65.7 | -17.4
GCTTCGCGAAAGCGTAGC (((.(((....))).))) | 55.7 | -42.6
GCTTCGGGAAACCGAAAC (.(((((....))))).) | 40.2 | -15.4
GCTTCTCGAAAGAGCAGC (((.(((....))).))) | 46.8 | -24
GCTTCTGGAAACGGAAGC (((((.(....).))))) | 51.6 | -46.4
GCTTGAGAAATCAAGC ((((((....)))))) | 55.8 | -35.3
GCTTGAGCGAAAGCTAGC (((..(((....)))))) | 47.8 | -13.9
GCTTGAGGAAACTCAAGC (((((((....))))))) | 62.8 | -41.9
GCTTGAGGAAACTCAGGC ((.((((....)))).)) | 47.6 | -32.9
GCTTGCCCGAAAGGGAGC (((..(((....)))))) | 48.1 | -14.7
GCTTGCGAAAGCAAAAGC ((((((....)))..))) | 52.8 | -17.8

— the array DNA melting data of Ke et al. (doi:10.1101/2024.01.08.574731)
